In ChEMBL document CHEMBL1143838, “Candida albicans and Candida dubliniensis respond differently to echinocandin antifungal agents in vitro” (2007):
Converted amounts (≈) assume the structure as drawn.

Experiments:
Assay type in all cases: functional
[1] = system: Candida albicans; assay: Antifungal activity against Candida albicans HK04M102095 after 24 hrs by CLSI M27-A test
Method in brief: (§1)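 CLSI M27-A broth microdilution with aqueous doubling dilutions of drug. Inoculum grown overnight at 30°C in NGY medium, then added to MOPS-buffered RPMI 1640 at an initial 10^3 yeasts/ml. Incubated 35°C for 24 h. MIC read visually as the lowest concentration giving a marked decrease in visible growth; paradoxical or trailing growth noted.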

[2] = system: Candida dubliniensis; assay: Antifungal activity against Candida dubliniensis SCS59662 after 24 hrs by CLSI M27-A test
Method in brief: (§2)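 Broth microdilution with echinocandins as aqueous doubling dilutions. Yeasts were grown overnight at 30°C in NGY and seeded at 10^3 yeasts/ml initial concentration in MOPS-buffered RPMI 1640, then incubated at 35°C for 24 h. The MIC was read visually as the lowest concentration giving a marked decrease in visible growth; paradoxical or trailing growth was noted.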

[3] = system: Candida albicans; assay: Antifungal activity against Candida albicans CAI4RI after 24 hrs by CLSI M27-A test; method in brief: as §1
[4] = system: Candida albicans; assay: Antifungal activity against Candida albicans T28 after 24 hrs by EUCAST test
Method in brief: (§3)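 EUCAST broth microdilution with aqueous doubling dilutions of drug. Inoculum grown overnight at 30°C in NGY, then added to MOPS-buffered RPMI 1640 with 2% glucose at an initial 10^5 yeasts/ml. Incubated 35°C for 24 h. MICs taken from triplicate spectrophotometric dose-response data as 50% and 80% growth-reduction endpoints.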

[5] = system: Candida dubliniensis; assay: Antifungal activity against Candida dubliniensis Leic952 after 24 hrs by EUCAST test
Method in brief: (§4)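 Yeasts were grown overnight at 30°C in NGY, then inoculated at 10^5 yeasts/ml initial concentration into MOPS-buffered RPMI 1640 with 2% glucose containing aqueous doubling dilutions of drug. Plates were held at 35°C for 24 h. MICs came from triplicate spectrophotometric dose-response data at 50% and 80% growth-reduction endpoints. Trailing meant a >100-fold gap between these endpoints; paradoxical meant regrowth ≥5% above the curve minimum.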

[6] = system: Candida albicans; assay: Antifungal activity against Candida albicans NR2 after 24 hrs by CLSI M27-A test; method in brief: as §1
[7] = system: Candida albicans; assay: Antifungal activity against Candida albicans Y109 after 24 hrs by CLSI M27-A test; method in brief: as §1
[8] = system: Candida dubliniensis; assay: Antifungal activity against Candida dubliniensis SCS65875C after 24 hrs by EUCAST test; method in brief: as §4
[9] = system: Candida albicans; assay: Antifungal activity against Candida albicans SCS67023C after 24 hrs by EUCAST test; method in brief: as §3
[10] = system: Candida albicans; assay: Antifungal activity against Candida albicans NR3 after 24 hrs by CLSI M27-A test; method in brief: as §1
[11] = system: Candida albicans; assay: Antifungal activity against Candida albicans T25 after 24 hrs by CLSI M27-A test; method in brief: as §1
[12] = system: Candida albicans; assay: Antifungal activity against Candida albicans CAI4RI after 24 hrs by EUCAST test; method in brief: as §3
[13] = system: Candida albicans; assay: Antifungal activity against Candida albicans B06-341 after 24 hrs by CLSI M27-A test; method in brief: as §1
[14] = system: Candida dubliniensis; assay: Antifungal activity against Candida dubliniensis AMCC after 24 hrs by EUCAST test; method in brief: as §3
[15] = system: Candida albicans; assay: Antifungal activity against Candida albicans NR3 after 24 hrs by EUCAST test; method in brief: as §3
[16] = system: Candida dubliniensis; assay: Antifungal activity against Candida dubliniensis KR after 24 hrs by EUCAST test; method in brief: as §4
[17] = system: Candida dubliniensis; assay: Antifungal activity against Candida dubliniensis 75/043 after 24 hrs by EUCAST test; method in brief: as §3
[18] = system: Candida albicans; assay: Antifungal activity against Candida albicans JIMS146204 after 24 hrs by EUCAST test; method in brief: as §3
[19] = system: Candida albicans; assay: Antifungal activity against Candida albicans AM2003/0083 after 24 hrs by CLSI M27-A test; method in brief: as §1
[20] = system: Candida albicans; assay: Antifungal activity against Candida albicans NR4 after 24 hrs by CLSI M27-A test; method in brief: as §1
[21] = system: Candida albicans; assay: Antifungal activity against Candida albicans T32 after 24 hrs by EUCAST test; method in brief: as §3
[22] = system: Candida dubliniensis; assay: Antifungal activity against Candida dubliniensis 90/033 after 24 hrs by EUCAST test; method in brief: as §3
[23] = system: Candida dubliniensis; assay: Antifungal activity against Candida dubliniensis ST after 24 hrs by CLSI M27-A test; method in brief: as §2
[24] = system: Candida dubliniensis; assay: Antifungal activity against Candida dubliniensis ST after 24 hrs by EUCAST test; method in brief: as §4
[25] = system: Candida albicans; assay: Antifungal activity against Candida albicans NR4 after 24 hrs by EUCAST test; method in brief: as §3
[26] = system: Candida dubliniensis; assay: Antifungal activity against Candida dubliniensis J931021 after 24 hrs by EUCAST test; method in brief: as §4
[27] = system: Candida albicans; assay: Antifungal activity against Candida albicans T32 after 24 hrs by CLSI M27-A test; method in brief: as §1
[28] = system: Candida albicans; assay: Antifungal activity against Candida albicans JIMS132203 after 24 hrs by CLSI M27-A test; method in brief: as §1
[29] = system: Candida albicans; assay: Antifungal activity against Candida albicans AM2003/0083 after 24 hrs by EUCAST test; method in brief: as §3
[30] = system: Candida dubliniensis; assay: Antifungal activity against Candida dubliniensis B71507 after 24 hrs by CLSI M27-A test; method in brief: as §2
[31] = system: Candida dubliniensis; assay: Antifungal activity against Candida dubliniensis 75/043 after 24 hrs by CLSI M27-A test; method in brief: as §1
[32] = system: Candida albicans; assay: Antifungal activity against Candida albicans SCS67023C after 24 hrs by CLSI M27-A test; method in brief: as §1
[33] = system: Candida dubliniensis; assay: Antifungal activity against Candida dubliniensis SCS17154969-1 after 24 hrs by CLSI M27-A test; method in brief: as §2
[34] = system: Candida albicans; assay: Antifungal activity against Candida albicans SCS68858 after 24 hrs by CLSI M27-A test; method in brief: as §1
[35] = system: Candida dubliniensis; assay: Antifungal activity against Candida dubliniensis J930936 after 24 hrs by EUCAST test; method in brief: as §4
[36] = system: Candida albicans; assay: Antifungal activity against Candida albicans T26 after 24 hrs by EUCAST test; method in brief: as §3
[37] = system: Candida dubliniensis; assay: Antifungal activity against Candida dubliniensis 910Aa after 24 hrs by CLSI M27-A test; method in brief: as §1
[38] = system: Candida albicans; assay: Antifungal activity against Candida albicans NR2 after 24 hrs by EUCAST test; method in brief: as §3
[39] = system: Candida dubliniensis; assay: Antifungal activity against Candida dubliniensis FS after 24 hrs by EUCAST test; method in brief: as §4
[40] = system: Candida parapsilosis; assay: Antifungal activity against Candida parapsilosis ATCC 22019 after 24 hrs by EUCAST test; conditions: Lodderomyces parapsilosis, ATCC 22019, 24 h; method in brief: as §4
[41] = system: Candida albicans; assay: Antifungal activity against Candida albicans Y109 after 24 hrs by EUCAST test; method in brief: as §3
[42] = system: Candida albicans; assay: Antifungal activity against Candida albicans B06-341 after 24 hrs by EUCAST test; method in brief: as §3
[43] = system: Candida dubliniensis; assay: Antifungal activity against Candida dubliniensis IK after 24 hrs by EUCAST test; method in brief: as §4
[44] = system: Candida dubliniensis; assay: Antifungal activity against Candida dubliniensis AMCC after 24 hrs by CLSI M27-A test; method in brief: as §1
[45] = system: Candida dubliniensis; assay: Antifungal activity against Candida dubliniensis Leic952 after 24 hrs by CLSI M27-A test; method in brief: as §2

CC[C@H](C)C[C@H](C)CCCCCCCCC(=O)N[C@H]1C[C@@H](O)[C@@H](NCCN)NC(=O)[C@@H]2[C@@H](O)CCN2C(=O)[C@H]([C@H](O)CCN)NC(=O)[C@H]([C@H](O)[C@@H](O)c2ccc(O)cc2)NC(=O)[C@@H]2C[C@@H](O)CN2C(=O)[C@H]([C@@H](C)O)NC1=O [CASPOFUNGIN]
MIC50 [1]: 0.5 µg/mL (≈ 0.457 µM)
MIC50 [2]: 0.5 µg/mL (≈ 0.457 µM)
MIC50 [3]: 4 µg/mL (≈ 3.66 µM)
MIC50 [4]: 0.13 µg/mL (≈ 0.119 µM)
MIC50 [5]: 0.25 µg/mL (≈ 0.229 µM)
MIC50 [6]: 4 µg/mL (≈ 3.66 µM)
MIC50 [7]: 4 µg/mL (≈ 3.66 µM)
MIC50 [8]: 8 µg/mL (≈ 7.32 µM)
MIC50 [9]: 0.25 µg/mL (≈ 0.229 µM)
MIC50 [10]: 8 µg/mL (≈ 7.32 µM)
MIC50 [11]: 8 µg/mL (≈ 7.32 µM)
MIC50 [12]: 4 µg/mL (≈ 3.66 µM)
MIC50 [13]: 0.13 µg/mL (≈ 0.119 µM)
MIC50 [14]: 0.25 µg/mL (≈ 0.229 µM)
MIC50 [15]: 4 µg/mL (≈ 3.66 µM)
MIC50 [16]: 0.25 µg/mL (≈ 0.229 µM)
MIC50 [17]: 0.25 µg/mL (≈ 0.229 µM)
MIC50 [18]: 0.25 µg/mL (≈ 0.229 µM)
MIC50 [19]: 0.5 µg/mL (≈ 0.457 µM)
MIC50 [20]: 2 µg/mL (≈ 1.83 µM)
MIC50 [21]: 0.13 µg/mL (≈ 0.119 µM)
MIC50 [22]: 16 µg/mL (≈ 14.6 µM)
MIC50 [23]: 0.5 µg/mL (≈ 0.457 µM)
MIC50 [24]: 0.5 µg/mL (≈ 0.457 µM)
MIC50 [25]: 2 µg/mL (≈ 1.83 µM)
MIC50 [26]: 16 µg/mL (≈ 14.6 µM)
MIC50 [27]: 0.25 µg/mL (≈ 0.229 µM)
MIC50 [28]: 0.5 µg/mL (≈ 0.457 µM)
MIC50 [29]: 0.25 µg/mL (≈ 0.229 µM)
MIC50 [30]: 0.5 µg/mL (≈ 0.457 µM)
MIC50 [31]: 0.25 µg/mL (≈ 0.229 µM)
MIC50 [32]: 0.5 µg/mL (≈ 0.457 µM)
MIC50 [33]: 0.5 µg/mL (≈ 0.457 µM)
MIC50 [34]: 0.5 µg/mL (≈ 0.457 µM)
MIC50 [35]: 0.25 µg/mL (≈ 0.229 µM)
MIC50 [36]: 16 µg/mL (≈ 14.6 µM)
MIC50 [37]: 0.5 µg/mL (≈ 0.457 µM)
MIC50 [38]: 4 µg/mL (≈ 3.66 µM)
MIC50 [39]: 16 µg/mL (≈ 14.6 µM)
MIC50 [40]: 1 µg/mL (≈ 0.915 µM)
MIC50 [41]: 2 µg/mL (≈ 1.83 µM)
MIC50 [42]: 0.5 µg/mL (≈ 0.457 µM)
MIC50 [43]: 0.25 µg/mL (≈ 0.229 µM)
MIC50 [44]: 0.5 µg/mL (≈ 0.457 µM)
MIC50 [45]: 0.5 µg/mL (≈ 0.457 µM)
